The source made the active and inactive calls. No cut-off for these calls is given here.
Tests used:
[1] = biological target: Receptor tyrosine-protein kinase erbB-4 (Homo sapiens) (UniProt Q15303); test: Inhibition of human ERBB4 at <100 nM by ATP-Competition Binding Assay
[2] = biological target: Casein kinase I isoform alpha-like (Homo sapiens) (UniProt Q8N752); test: Inhibition of human CSNK1A1L assessed as remaining activity at 1 uM by ATP-competition binding assay relative to control
Method in brief: (§1)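 KINOMEscan ATP-site-dependent competition binding panel of 395 human kinases, with compound tested at 1 μM. Binding is reported as remaining signal relative to control.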

[3] = biological target: Protein-tyrosine kinase 6 (Homo sapiens) (UniProt Q13882); test: Inhibition of human BRK assessed as remaining activity at 1 uM by ATP-competition binding assay relative to control; method in brief: as §1
[4] = biological target: Mitogen-activated protein kinase 6 (Homo sapiens) (UniProt Q16659); test: Inhibition of human ERK3 assessed as remaining activity at 1 uM by ATP-competition binding assay relative to control
Method in brief: (§2)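 Single-point profiling at 1μM in an ATP-site-dependent competition binding assay across a panel of 395 human kinases, including mutant forms. The read-out is kinase binding signal in the presence of test agent, expressed as inhibition relative to the control signal. This screen assessed noncovalent binding interactions.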

[5] = tested on: Epidermal growth factor receptor (Homo sapiens), P00533 [L858R]; test: Inhibition of human EGFR L858R mutant assessed as remaining activity at 1 uM by ATP-competition binding assay relative to control
Method in brief: (§3)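 KINOMEscan ATP-site-dependent competition binding assay across a 395-kinase human panel including mutants; compound tested at 1μM; binding expressed relative to control signal.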

[6] = biological target: Serine/threonine-protein kinase pim-1 (Homo sapiens) (UniProt P11309); test: Inhibition of human PIM1 assessed as remaining activity at 1 uM by ATP-competition binding assay relative to control; method in brief: as §2
[7] = tested on: Serine/threonine-protein kinase B-raf (Homo sapiens), P15056 [V600E]; test: Inhibition of human BRAF V600E mutant assessed as remaining activity at 1 uM by ATP-competition binding assay relative to control; method in brief: as §1
[8] = biological target: Receptor-interacting serine/threonine-protein kinase 2 (Homo sapiens) (UniProt O43353); test: Inhibition of human RIPK2 assessed as remaining activity at 1 uM by ATP-competition binding assay relative to control
Method in brief: (§4)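 Single-concentration (1 μM) screen in an ATP-site-dependent competition binding assay (KINOMEscan, outsourced) covering 395 human kinases, mutants included. Non-covalent binding was read as the remaining signal relative to the control signal.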

[9] = biological target: Homeodomain-interacting protein kinase 1 (Homo sapiens) (UniProt Q86Z02); test: Inhibition of human HIPK1 assessed as remaining activity at 1 uM by ATP-competition binding assay relative to control; method in brief: as §2
[10] = tested on: Proto-oncogene tyrosine-protein kinase receptor Ret (Homo sapiens), P07949 [M918T]; test: Inhibition of human RET M918T assessed as remaining activity at 1 uM by ATP-competition binding assay relative to control; method in brief: as §4
Splenocyte = test: In vivo inhibition of BCR signaling in female […] mouse assessed as […] CD69 expression at 1 to 3 mg/kg, po administered and measured after stimulation with anti-IgM for 18 h by flow cytometry analysis; assay type: functional, organism-based; conditions: dose 1-3 mg/kg
Method in brief: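 Female C57BL/6 mice (5 per group per dose) were gavaged orally at 0.1–30 mg/kg. At 3 h, splenocytes were stimulated with anti-mouse IgM 10 μg/mL for 18 h at 37°C, 5% CO2. After Fc block, cells were stained for CD19 and CD69 with 7-AAD viability dye; >5,000 gated CD19+ cells acquired by flow cytometry.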

[11] = biological target: Tyrosine-protein kinase Fes/Fps (Homo sapiens) (UniProt P07332); test: Inhibition of human FES assessed as remaining activity at 1 uM by ATP-competition binding assay relative to control; method in brief: as §2
[12] = biological target: cAMP-dependent protein kinase catalytic subunit beta (Homo sapiens) (UniProt P22694); test: Inhibition of human PKAC-beta assessed as remaining activity at 1 uM by ATP-competition binding assay relative to control; method in brief: as §4
[13] = biological target: Serine/threonine-protein kinase PAK 4 (Homo sapiens) (UniProt O96013); test: Inhibition of human PAK4 assessed as remaining activity at 1 uM by ATP-competition binding assay relative to control; method in brief: as §2
[14] = biological target: Tyrosine-protein kinase CSK (Homo sapiens) (UniProt P41240); test: Inhibition of human CSK assessed as remaining activity at 1 uM by ATP-competition binding assay relative to control; method in brief: as §1
[15] = biological target: Dual specificity protein kinase TTK (Homo sapiens) (UniProt P33981); test: Inhibition of human TTK assessed as remaining activity at 1 uM by ATP-competition binding assay relative to control; method in brief: as §4
[16] = biological target: 3-phosphoinositide-dependent protein kinase 1 (Homo sapiens) (UniProt O15530); test: Inhibition of human PDPK1 assessed as remaining activity at 1 uM by ATP-competition binding assay relative to control; method in brief: as §2
[17] = biological target: Mitogen-activated protein kinase kinase kinase 13 (Homo sapiens) (UniProt O43283); test: Inhibition of human LZK assessed as remaining activity at 1 uM by ATP-competition binding assay relative to control; method in brief: as §2
[18] = biological target: Serine/threonine-protein kinase 17B (Homo sapiens) (UniProt O94768); test: Inhibition of human DRAK2 assessed as remaining activity at 1 uM by ATP-competition binding assay relative to control; method in brief: as §1
[19] = biological target: Serine/threonine-protein kinase LATS1 (Homo sapiens) (UniProt O95835); test: Inhibition of human LATS1 assessed as remaining activity at 1 uM by ATP-competition binding assay relative to control; method in brief: as §2
[20] = tested on: Epidermal growth factor receptor (Homo sapiens), P00533 [L861Q]; test: Inhibition of human EGFR L861Q mutant assessed as remaining activity at 1 uM by ATP-competition binding assay relative to control; method in brief: as §3
[21] = biological target: Activin receptor type-1-like (Homo sapiens) (UniProt P37023); test: Inhibition of human ACVRL1 assessed as remaining activity at 1 uM by ATP-competition binding assay relative to control; method in brief: as §1
[22] = biological target: Hepatocyte growth factor receptor (Homo sapiens) (UniProt P08581); test: Inhibition of human MET assessed as remaining activity at 1 uM by ATP-competition binding assay relative to control; method in brief: as §2
[23] = biological target: Uncharacterized serine/threonine-protein kinase SBK3 (Homo sapiens) (UniProt P0C264); test: Inhibition of human SgK110 assessed as remaining activity at 1 uM by ATP-competition binding assay relative to control; method in brief: as §4
[24] = biological target: Serine/threonine-protein kinase N1 (Homo sapiens) (UniProt Q16512); test: Inhibition of human PKN1 assessed as remaining activity at 1 uM by ATP-competition binding assay relative to control; method in brief: as §4
[25] = biological target: LIM domain kinase 1 (Homo sapiens) (UniProt P53667); test: Inhibition of human LIMK1 assessed as remaining activity at 1 uM by ATP-competition binding assay relative to control; method in brief: as §2
[26] = biological target: Mitogen-activated protein kinase 13 (Homo sapiens) (UniProt O15264); test: Inhibition of human P38delta assessed as remaining activity at 1 uM by ATP-competition binding assay relative to control; method in brief: as §2

CC#CC(=O)N1CCC[C@H]1c1nc(-c2ccc(C(=O)Nc3ccccn3)cc2)c2c(N)nccn12 [ACALABRUTINIB]
inhibition [1]: Active | Activity [2]: 92% | Activity [3]: 79% | Activity [4]: 94% | Activity [5]: 94% | Activity [6]: 84% | Activity [7]: 44% | Activity [8]: 60% | Activity [9]: 90% | Activity [10]: 71% | Activity (Splenocyte): Active | Activity [11]: 100% | Activity [12]: 88% | Activity [13]: 88% | Activity [14]: 86% | Activity [15]: 91% | Activity [16]: 67% | Activity [17]: 83% | Activity [18]: 88% | Activity [19]: 93% | Activity [20]: 84% | Activity [21]: 76% | Activity [22]: 91% | Activity [23]: 90% | Activity [24]: 94% | Activity [25]: 13% | Activity [26]: 57%
